The text below walks through data of ChEMBL document CHEMBL3112490, “Ionic liquid mediated synthesis of mono- and bis-spirooxindole-hexahydropyrrolidines as cholinesterase inhibitors and their molecular docking studies” (Bioorg Med Chem, 2014).

Test [1] deals with T1, Acetylcholinesterase (Homo sapiens, UniProt P22303). The experiment in a line: Inhibition of AChE (unknown origin) using acetylthiocholine iodide as substrate preincubated for 15 mins followed by substrate addition by Ellman's method.
Test [2] can be described thus: Selectivity index, ratio of IC50 for AChE (unknown origin) to IC50 for equine serum BChE.
Test [3] addresses T2, Cholinesterase (Equus caballus, UniProt P81908). The experiment in a line: Inhibition of equine serum BChE using S-butyrylthiocholine chloride as substrate preincubated for 15 mins followed by substrate addition by Ellman's method. In short, it runs like this:
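Modified Ellman assay with equine serum BChE in 0.1 M sodium phosphate, pH 8. Enzyme preincubated with sample (DMSO, 1% final) for 15 min at 25 °C. DTNB (10 mM stock) then added, followed by S-butyrylthiocholine chloride (14 mM stock). Triplicates, blank-corrected; % inhibition calculated relative to control.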
(In general: In Ellman's method for cholinesterases, released thiocholine reacts with DTNB.)

Test [4] can be described thus: Selectivity ratio of IC50 for equine serum BChE to IC50 for AChE (unknown origin).
Test [5] deals with T1, Acetylcholinesterase. Put plainly: Competitive inhibition of AChE (unknown origin) using acetylthiocholine iodide as substrate by Dixon plot analysis. In short, it runs like this:
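Ellman kinetics on AChE, added as a 0.09 units/mL solution, in pH 8 phosphate buffer with a 15 min 25 °C preincubation. Inhibitor at 0, 0.70 and 1.40 µM; acetylthiocholine iodide at 1, 2, 4 and 8 mM; DTNB detection at 412 nm. Mode, Km and Vmax from Lineweaver–Burk plots; Ki from Dixon plot.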

Test [6] addresses T2, Cholinesterase. The experiment in a line: Mixed-type inhibition of equine serum BChE using S-butyrylthiocholine chloride as substrate by Dixon plot analysis. In outline:
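Equine serum BChE run in the same Ellman kinetic format, pH 8, with a 15 min 25 °C preincubation. Inhibitor at 0, 0.90 and 1.81 µM; S-butyrylthiocholine chloride at 1, 2, 4 and 8 mM; read at 412 nm. Inhibition mode, Km and Vmax taken from Lineweaver–Burk plots; Ki from Dixon plot.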

T2 sequence (P81908 whole entry): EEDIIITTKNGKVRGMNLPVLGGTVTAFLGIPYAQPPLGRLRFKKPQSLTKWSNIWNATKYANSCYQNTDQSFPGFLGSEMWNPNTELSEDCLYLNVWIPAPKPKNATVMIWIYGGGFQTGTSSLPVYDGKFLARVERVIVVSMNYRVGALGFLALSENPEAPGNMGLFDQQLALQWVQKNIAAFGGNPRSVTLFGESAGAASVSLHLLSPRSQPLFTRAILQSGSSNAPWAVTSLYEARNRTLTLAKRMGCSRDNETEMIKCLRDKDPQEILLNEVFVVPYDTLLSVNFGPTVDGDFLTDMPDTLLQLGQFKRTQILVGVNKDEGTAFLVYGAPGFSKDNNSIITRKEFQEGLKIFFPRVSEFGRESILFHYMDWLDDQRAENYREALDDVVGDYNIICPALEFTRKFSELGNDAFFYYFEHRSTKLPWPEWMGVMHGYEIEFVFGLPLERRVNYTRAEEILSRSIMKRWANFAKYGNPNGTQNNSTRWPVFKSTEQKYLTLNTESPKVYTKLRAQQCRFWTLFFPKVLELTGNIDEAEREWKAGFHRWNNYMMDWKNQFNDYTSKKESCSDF
T1 sequence (P22303 whole entry): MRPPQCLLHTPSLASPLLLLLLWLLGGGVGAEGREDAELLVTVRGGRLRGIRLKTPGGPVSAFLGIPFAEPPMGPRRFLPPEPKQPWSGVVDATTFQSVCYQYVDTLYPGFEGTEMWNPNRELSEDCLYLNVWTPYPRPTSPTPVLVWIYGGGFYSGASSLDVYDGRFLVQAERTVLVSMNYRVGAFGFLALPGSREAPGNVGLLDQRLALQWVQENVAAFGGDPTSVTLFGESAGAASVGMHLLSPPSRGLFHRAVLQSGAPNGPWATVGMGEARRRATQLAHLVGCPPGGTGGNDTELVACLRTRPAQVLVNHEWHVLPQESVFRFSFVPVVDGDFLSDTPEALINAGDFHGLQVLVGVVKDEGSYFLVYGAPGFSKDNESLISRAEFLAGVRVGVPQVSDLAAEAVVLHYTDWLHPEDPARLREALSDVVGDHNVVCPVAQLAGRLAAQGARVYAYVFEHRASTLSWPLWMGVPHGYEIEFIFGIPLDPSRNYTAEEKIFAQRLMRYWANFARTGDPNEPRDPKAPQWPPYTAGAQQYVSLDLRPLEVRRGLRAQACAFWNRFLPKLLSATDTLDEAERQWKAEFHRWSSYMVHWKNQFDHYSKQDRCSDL

For the molecule `COc1ccccc1/C=C1\CN(C(=O)[C@@H]2CCN(C)[C@]23C(=O)Nc2ccccc23)C[C@]2(C1=O)[C@H](c1ccccc1OC)CN(C)[C@]21C(=O)Nc2ccccc21` (racemic), the IC50 (as a rule, the point on the concentration scale where inhibition reaches its midpoint) at Acetylcholinesterase [1] worked out at 4.73 µM; at Cholinesterase [3] it was 10.4 µM. In addition, the Ratio IC50 in test [2] stood at 0.45; in test [4] it was 2.2.

Regarding `CN1CC[C@@H](C(=O)N2C/C(=C\c3ccccc3Cl)C(=O)[C@@]3(C2)[C@H](c2ccccc2Cl)CN(C)[C@]32C(=O)Nc3ccccc32)[C@@]12C(=O)Nc1ccccc12` (racemic), the IC50 against Acetylcholinesterase [1] was 5.19 µM; against Cholinesterase [3] it was 9.38 µM. For the same molecule, the Ratio IC50 in test [2] is 0.55; in test [4], 1.81.

Turning to `CN1CC[C@@H](C(=O)N2C/C(=C\c3ccccc3F)C(=O)[C@@]3(C2)[C@H](c2ccccc2F)CN(C)[C@]32C(=O)Nc3ccccc32)[C@@]12C(=O)Nc1ccccc12` (racemic), the IC50 on Acetylcholinesterase [1] came to 6.18 µM; at Cholinesterase [3] it was 7.44 µM. Also, the Ratio IC50 was found to be 0.83 in test [2] and 1.2 in test [4].

Take `CN1CC[C@@H](C(=O)N2C/C(=C\c3cccc([N+](=O)[O-])c3)C(=O)[C@@]3(C2)[C@H](c2cccc([N+](=O)[O-])c2)CN(C)[C@]32C(=O)Nc3ccccc32)[C@@]12C(=O)Nc1ccccc12` (racemic): the IC50 on Acetylcholinesterase [1] came out at 2.47 µM; against Cholinesterase [3] it was 12.3 µM. Besides, the Ratio IC50 in test [2] came out at 0.2; in test [4], 5.

In the case of `CN1CC[C@@H](C(=O)N2C/C(=C\c3ccc(Cl)cc3Cl)C(=O)[C@@]3(C2)[C@H](c2ccc(Cl)cc2Cl)CN(C)[C@]32C(=O)Nc3ccccc32)[C@@]12C(=O)Nc1ccccc12` (racemic), the figures for the IC50 on Acetylcholinesterase [1] and against Cholinesterase [3] were 4.42 µM and 17.9 µM, respectively. Also, the values for the Ratio IC50 in test [2] and in test [4] were 0.25 and 4.05, respectively.

For `Cc1ccc(/C=C2\CN(C(=O)[C@@H]3CCN(C)[C@]34C(=O)Nc3ccccc34)C[C@]3(C2=O)[C@H](c2ccc(C)cc2)CN(C)[C@]32C(=O)Nc3ccccc32)cc1` (racemic), the IC50 was found to be 7.67 µM at Acetylcholinesterase [1] and 11.3 µM at Cholinesterase [3]. Moreover, the Ratio IC50 in test [2] was determined as 0.68; in test [4] it was 1.47.

For the molecule `CN1CC[C@@H](C(=O)N2C/C(=C\c3ccc(Cl)cc3)C(=O)[C@@]3(C2)[C@H](c2ccc(Cl)cc2)CN(C)[C@]32C(=O)Nc3ccccc32)[C@@]12C(=O)Nc1ccccc12` (racemic), the figures for the IC50 at Acetylcholinesterase [1] and at Cholinesterase [3] were 6.14 µM and 9.44 µM, respectively. In addition, the Ratio IC50 in test [2] was 0.65; in test [4], 1.54.

As to `CN1CC[C@@H](C(=O)N2C/C(=C\c3ccc(F)cc3)C(=O)[C@@]3(C2)[C@H](c2ccc(F)cc2)CN(C)[C@]32C(=O)Nc3ccccc32)[C@@]12C(=O)Nc1ccccc12` (racemic), the IC50 worked out at 2.35 µM against Acetylcholinesterase [1] and 7.82 µM on Cholinesterase [3]. Further, the Ki (usually the equilibrium dissociation constant of an inhibitor or competing ligand from its target) on Acetylcholinesterase [5] is 2.01 µM. In addition, the Ratio IC50 in test [2] came to 0.3; in test [4], 3.33.

Turning to `CN1CC[C@@H](C(=O)N2C/C(=C\c3cccc4ccccc34)C(=O)[C@@]3(C2)[C@H](c2cccc4ccccc24)CN(C)[C@]32C(=O)Nc3ccccc32)[C@@]12C(=O)Nc1ccccc12` (racemic), the figures for the IC50 against Acetylcholinesterase [1] and against Cholinesterase [3] were 4.93 µM and 19.1 µM, respectively. In addition, the Ratio IC50 in test [2] turned out to be 0.26; in test [4], 3.88.

As to `C=CC(=O)N1C/C(=C\c2ccccc2)C(=O)[C@@]2(C1)[C@H](c1ccccc1)CN(C)[C@]21C(=O)Nc2ccccc21` (racemic), the IC50 stood at 8.74 µM against Acetylcholinesterase [1] and 7.52 µM against Cholinesterase [3]. The Ratio IC50 was 1.16 in test [2] and 0.86 in test [4].

As to `C=CC(=O)N1C/C(=C\c2ccccc2C)C(=O)[C@@]2(C1)[C@H](c1ccccc1C)CN(C)[C@]21C(=O)Nc2ccccc21` (racemic), the values for the IC50 on Acetylcholinesterase [1] and against Cholinesterase [3] were 3.97 µM and 3.86 µM, respectively. Also, the values for the Ratio IC50 in test [2] and in test [4] were 1.03 and 0.97, respectively.

Turning to `C=CC(=O)N1C/C(=C\c2ccccc2OC)C(=O)[C@@]2(C1)[C@H](c1ccccc1OC)CN(C)[C@]21C(=O)Nc2ccccc21` (racemic), the IC50 was 4.1 µM against Acetylcholinesterase [1] and 4.22 µM at Cholinesterase [3]. Moreover, the Ratio IC50 in test [2] turned out to be 0.97; in test [4] it was 1.03.

As to `C=CC(=O)N1C/C(=C\c2ccccc2Cl)C(=O)[C@@]2(C1)[C@H](c1ccccc1Cl)CN(C)[C@]21C(=O)Nc2ccccc21` (racemic), the values for the IC50 against Acetylcholinesterase [1] and against Cholinesterase [3] were 5.12 µM and 4.2 µM, respectively. Moreover, the Ratio IC50 in test [2] turned out to be 1.22; in test [4], 0.82.

Consider `C=CC(=O)N1C/C(=C\c2ccccc2F)C(=O)[C@@]2(C1)[C@H](c1ccccc1F)CN(C)[C@]21C(=O)Nc2ccccc21` (racemic), for which the IC50 came to 6.88 µM on Acetylcholinesterase [1] and 3.21 µM against Cholinesterase [3]. This molecule returned a Ki at Cholinesterase [6] of 6.76 µM. The Ratio IC50 in test [2] worked out at 2.14; in test [4], 0.47.

Consider `C=CC(=O)N1C/C(=C\c2cccc([N+](=O)[O-])c2)C(=O)[C@@]2(C1)[C@H](c1cccc([N+](=O)[O-])c1)CN(C)[C@]21C(=O)Nc2ccccc21` (racemic), for which the half-maximal inhibitory concentration (IC50) on Acetylcholinesterase [1] stood at 5.34 µM; against Cholinesterase [3] it was 7.74 µM. Besides, the Ratio IC50 is 0.69 in test [2] and 1.45 in test [4].

Consider `C=CC(=O)N1C/C(=C\c2ccc(Cl)cc2Cl)C(=O)[C@@]2(C1)[C@H](c1ccc(Cl)cc1Cl)CN(C)[C@]21C(=O)Nc2ccccc21` (racemic), for which the IC50 came to 6.14 µM at Acetylcholinesterase [1] and 5.32 µM on Cholinesterase [3]. Moreover, the values for the Ratio IC50 in test [2] and in test [4] were 1.15 and 0.87, respectively.

With `C=CC(=O)N1C/C(=C\c2ccc(C)cc2)C(=O)[C@@]2(C1)[C@H](c1ccc(C)cc1)CN(C)[C@]21C(=O)Nc2ccccc21` (racemic), the values for the concentration for half-maximal inhibition (IC50) on Acetylcholinesterase [1] and against Cholinesterase [3] were 7.49 µM and 9.28 µM, respectively. Besides, the values for the Ratio IC50 in test [2] and in test [4] were 0.81 and 1.24, respectively.

With `C=CC(=O)N1C/C(=C\c2ccc(Cl)cc2)C(=O)[C@@]2(C1)[C@H](c1ccc(Cl)cc1)CN(C)[C@]21C(=O)Nc2ccccc21` (racemic), the 50% inhibitory concentration (IC50) against Acetylcholinesterase [1] stood at 8.4 µM; on Cholinesterase [3] it was 6.77 µM. Moreover, the Ratio IC50 in test [2] was 1.24; in test [4], 0.81.

In the case of `C=CC(=O)N1C/C(=C\c2ccc(F)cc2)C(=O)[C@@]2(C1)[C@H](c1ccc(F)cc1)CN(C)[C@]21C(=O)Nc2ccccc21` (racemic), the IC50 came out at 7.8 µM at Acetylcholinesterase [1] and 3.39 µM against Cholinesterase [3]. In addition, the Ratio IC50 in test [2] was 2.3; in test [4], 0.43.

Take `C=CC(=O)N1C/C(=C\c2cccc3ccccc23)C(=O)[C@@]2(C1)[C@H](c1cccc3ccccc13)CN(C)[C@]21C(=O)Nc2ccccc21` (racemic): the IC50 against Acetylcholinesterase [1] worked out at 7.59 µM; against Cholinesterase [3] it was 8.85 µM. Besides, the Ratio IC50 amounted to 0.86 in test [2] and 1.17 in test [4].

`CN1CC[C@@H](C(=O)N2C/C(=C\c3ccccc3)C(=O)[C@@]3(C2)[C@H](c2ccccc2)CN(C)[C@]32C(=O)Nc3ccccc32)[C@@]12C(=O)Nc1ccccc12` (racemic): the IC50 was 2.63 µM against Acetylcholinesterase [1] and 9.34 µM against Cholinesterase [3]. The Ratio IC50 came out at 0.28 in test [2] and 3.55 in test [4].

Consider `Cc1ccccc1/C=C1\CN(C(=O)[C@@H]2CCN(C)[C@]23C(=O)Nc2ccccc23)C[C@]2(C1=O)[C@H](c1ccccc1C)CN(C)[C@]21C(=O)Nc2ccccc21` (racemic), for which the values for the IC50 against Acetylcholinesterase [1] and against Cholinesterase [3] were 9.43 µM and 12.5 µM, respectively. The Ratio IC50 in test [2] turned out to be 0.75; in test [4], 1.33.
